# Assay results published in ChEMBL document CHEMBL1158682, “Detecting potential teratogenic alkaloids from blue cohosh rhizomes using an in vitro rat embryo culture” (J Nat Prod, 1999).
# Key:
# [1] = Teratogenic activity in rat embryo assessed as incidence of major malformation at 20 ug/mL after 45 hrs relative to control; format: toxicity
# How it was run: (§1)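 Time-pregnant rats were euthanized with CO2 on gestation day 9. Embryos were dissected on day 9.5 at stages 11a-11c and cultured in 2.0 mL rat serum plus 0.5 mL Waymouth's MB 752/1 with penicillin-streptomycin. Test material in EtOH-DMSO (1:1) was added at culture start, with a solvent control. Growth, development score and major malformations were assessed after 45 h; controls were pooled across experiments.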
# [2] = species: Rattus norvegicus; assay: Effect on growth and morphogenesis of organogenesis-staged rat embryo at 5 ug/mL after 45 hrs relative to control; format: functional; how it was run: as §1
# [3] = Binding affinity to nicotinic receptor
# [4] = Teratogenic activity in rat embryo assessed as incidence of major malformation at 250 ug/mL after 45 hrs relative to control; format: toxicity; how it was run: as §1
# [5] = Teratogenic activity in rat embryo assessed as incidence of major malformation at 80 ug/mL after 45 hrs relative to control; format: toxicity; how it was run: as §1
# [6] = Teratogenic activity in rat embryo assessed as incidence of major malformation at 50 ug/mL after 45 hrs relative to control; format: toxicity; how it was run: as §1
# [7] = species: Rattus norvegicus; assay: Effect on growth and morphogenesis of organogenesis-staged rat embryo at 80 ug/mL after 45 hrs relative to control; format: functional; how it was run: as §1
# [8] = species: Rattus norvegicus; assay: Effect on growth and morphogenesis of organogenesis-staged rat embryo at 20 ug/mL after 45 hrs relative to control; format: functional; how it was run: as §1
# [9] = Teratogenic activity in rat embryo assessed as incidence of major malformation at 5 ug/mL after 45 hrs relative to control; format: toxicity; how it was run: as §1
# [10] = species: Rattus norvegicus; assay: Effect on growth and morphogenesis of organogenesis-staged rat embryo at 250 ug/mL after 45 hrs relative to control; format: functional; how it was run: as §1
# [11] = Binding affinity to muscarinic acetylcholine receptor
# [12] = species: Rattus norvegicus; assay: Effect on growth and morphogenesis of organogenesis-staged rat embryo at 1.25 ug/mL after 45 hrs relative to control; format: functional
# How it was run: (§2)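 Rat whole embryo culture: gestation day 9.5 embryos (stages 11a-11c) dissected from time-pregnant dams. Medium was 2.0 mL rat serum plus 0.5 mL Waymouth's MB 752/1 with penicillin-streptomycin. Test material was dissolved in EtOH-DMSO (1:1) and added at the start of culture; the solvent served as control. After 45 h, a developmental score was assigned and major malformations recorded. Controls were pooled across experiments.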
# [13] = Teratogenic activity in rat embryo assessed as incidence of major malformation at 1.25 ug/mL after 45 hrs relative to control; format: toxicity; how it was run: as §1
# [14] = Embryotoxicity in rat embryo at 80 ug/mL; format: toxicity; how it was run: as §1
# [15] = Embryotoxicity in rat embryo at 5 ug/mL; format: toxicity; how it was run: as §1
# [16] = Embryotoxicity in rat embryo at 20 ug/mL; format: toxicity; how it was run: as §1
# [17] = Embryotoxicity in rat embryo at 250 ug/mL; format: toxicity; how it was run: as §1
# [18] = species: Rattus norvegicus; assay: Effect on growth and morphogenesis of organogenesis-staged rat embryo at 0.1 ug/mL after 45 hrs relative to control; format: functional; how it was run: as §2
smiles,measurement,setting,value
CN1C[C@@H]2C[C@H](C1)c1cccc(=O)n1C2,Activity,[1],29.8%
same,Activity,[2],29%
same,IC50,[3],0.05 µM
same,Activity,[4],22.9%
same,Activity,[5],24%
same,Activity,[6],26.2%
O=C1CCC[C@@H]2[C@@H]3C[C@H](CN12)[C@H]1CCCCN1C3,Activity,[2],29.5%
same,Activity,[7],30.5%
same,Activity,[8],29.2%
O=c1cccc2n1C[C@H]1C[C@@H]2CN2CCCC[C@H]12 [ANAGYRINE],Activity,[1],Not Active
same,Activity,[2],28.2%
same,Activity,[9],Not Active
same,IC50,[3],2100 µM
same,Activity,[10],15.5%
same,Activity,[4],Active
same,IC50,[11],132 µM
same,Activity,[5],Not Active
same,Activity,[7],28.2%
same,Activity,[8],26.5%
COc1ccc2c(c1O)-c1c(O)c(OC)cc3c1[C@H](C2)[N+](C)(C)CC3 [MAGNOFLORINE],Activity,[1],Not Active
same,Activity,[2],29%
same,Activity,[9],Not Active
same,Activity,[12],28.2%
same,Activity,[13],Not Active
same,Activity,[5],Not Active
same,Activity,[7],28.2%
same,Activity,[8],27.8%
COc1ccc2c(=O)oc3c(OC)cc(CCN(C)C)c4c(=O)oc1c2c34 [TASPINE],Activity,[14],Toxic
same,Activity,[9],Not Active
same,Activity,[15],Toxic
same,Activity,[16],Toxic
same,Activity,[12],27.7%
same,Activity,[17],Toxic
same,Activity,[13],Not Active
same,Activity,[18],27.6%
CN1CCCCC1CC(=O)c1ccc(O)cc1 (stereo not given) [THALICHROIDINE],Activity,[1],Not Active
same,Activity,[2],30.8%
same,Activity,[9],Not Active
same,Activity,[7],29.2%
same,Activity,[8],29.5%
